One block for each molecule: values may come before it.
What was measured:
CCRF-CEM [1] = experiment: Effective concentration for cytoprotective effect against HIV-1 infection in CEM cells; No protection of cells to HIV-induced Killing; format: functional, cell-based, Homo sapiens
In short: (§1)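 CEM-SS cells in RPMI 1640 without phenol red (5% FBS, 2 mM L-glutamine, gentamicin), resuspended at 1×10^5 cells/mL, infected with HIV-1 RF at MOI 0.01-0.05. Sterols dissolved in DMSO, serially diluted in medium (final DMSO ≤1%), top concentration 100 μg/mL. Incubated 6 days at 37 °C, 5% CO2. Cytoprotection read by XTT tetrazolium viability, relative to uninfected untreated controls.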

[2] = tested on: Human immunodeficiency virus 2; experiment: Inhibition of HIV-2 (CBL20) nediated cytotoxicity in CEM (human leukemia) cells.; settings: Human immunodeficiency virus 2, CCRF-CEM
CCRF-CEM [3] = experiment: Effective concentration was tested for cytoprotective effect against HIV-1 infection in CEM cells; format: functional, cell-based; settings: Homo sapiens; in short: as §1
[4] = tested on: Human immunodeficiency virus 1; experiment: Inhibition of HIV-1 mediated cytotoxicity in CEM (human leukemia) cells.; format: functional, organism-based; settings: Human immunodeficiency virus 1, CCRF-CEM; in short: as §1
CCRF-CEM [5] = experiment: Effective concentration was tested for cytoprotective effect against HIV-2 CBL 20 strain infection in CEM cells; format: functional, cell-based; settings: Homo sapiens
In short: (§2)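 HIV-2 strain CBL20 infection of CEM cells at MOI 0.01-0.05. Sterols in DMSO, diluted in complete medium (final DMSO ≤1%), maximum 100 μg/mL. Uninfected CEM-SS controls run for toxicity. XTT viability read after 6 days in culture at 37 °C, 5% CO2. Protection expressed as percent of uninfected, untreated controls.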

CCRF-CEM [6] = experiment: Effective concentration for cytoprotective effect against HIV-2 CBL 20 strain infection in CEM cells; No protection of cells to HIV-induced Killing; format: functional, cell-based, Homo sapiens; in short: as §2
CCRF-CEM [7] = experiment: Inhibitory concentration for cytoprotective effect against HIV-1 infection in CEM cells.; format: functional, cell-based; settings: Homo sapiens; in short: as §1
CCRF-CEM [8] = experiment: Effective concentration for cytoprotective effect against HIV-2 infection in CEM cells; No protection of cells to HIV-induced Killing; format: functional, cell-based; settings: Homo sapiens
In short: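 Anticytopathicity test against HIV-2 strain ROD in CEM cells at MOI 0.01-0.05. Cells were held in RPMI 1640 with 5% FBS, and sterols were given from DMSO stocks (final DMSO ≤1%), up to 100 μg/mL. Cultures ran 6 days at 37 °C. Protection from viral killing was scored as percent, with host-cell cytotoxicity assessed in parallel.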

Compound: CC(C)CCC[C@@H](COS(=O)(=O)[O-])[C@H]1CCC2C3CC=C4[C@H](O)[C@H](OS(=O)(=O)[O-])[C@H](O)C[C@]4(C)C3CC[C@@]21C.[Na+].[Na+] (some centres undefined)
EC50 (CCRF-CEM [1]): No protection

Compound: CC(C)C(CCOS(=O)(=O)[O-])CC[C@@H](C)[C@H]1[C@@H](O)[C@H](O)C2[C@]3(O)C[C@@H](O)[C@@]4(O)C[C@@H](O)CC[C@]4(C)C3CC[C@@]21C.[Na+] (some centres undefined)
IC50 [2]: > 164 µM
EC50 (CCRF-CEM [6]): No protection
EC50 (CCRF-CEM [1]): No protection
IC50 [4]: > 164 µM

Compound: CC(C)CCC[C@@H](COS(=O)(=O)O)[C@H]1CCC2C3CC=C4C[C@H](O)[C@@H](OS(=O)(=O)O)C[C@]4(C)C3CC[C@@]21C (some centres undefined)
IC50 [2]: > 161 µM
EC50 (CCRF-CEM [3]): 97 µM
IC50 [4]: > 161 µM

Compound: C=C(C)CCC[C@@H](COS(=O)(=O)O)[C@H]1CC[C@H]2[C@@H]3CC[C@]4(O)[C@H](O)[C@H](OS(=O)(=O)O)CC[C@]4(C)[C@H]3CC[C@]12C
IC50 [2]: > 157 µM
EC50 (CCRF-CEM [3]): 86 µM
IC50 [4]: > 157 µM
EC50 (CCRF-CEM [5]): 39 µM

Compound: CC(C)CCC[C@@H](COS(=O)(=O)O)[C@H]1CC[C@H]2[C@@H]3CCC4[C@H](O)[C@H](OS(=O)(=O)O)CC[C@]4(C)[C@H]3[C@@H](O)C[C@]12C (some centres undefined)
IC50 [2]: > 157 µM
EC50 (CCRF-CEM [3]): 157 µM
IC50 [4]: > 313 µM
EC50 (CCRF-CEM [5]): 110 µM

Compound: CC(C)[C@H](CC[C@@H](C)[C@H]1C[C@H](OS(=O)(=O)[O-])[C@H]2[C@@H]3[C@H](O)[C@H](O)C4C[C@@H](O)CC[C@]4(C)[C@H]3CC[C@@]21C)OC1OCC(O)C(O)C1O.[Na+] (some centres undefined)
IC50 [2]: 69 µM
EC50 (CCRF-CEM [6]): No protection
EC50 (CCRF-CEM [1]): No protection
IC50 (CCRF-CEM [7]): > 123 µM

Compound: C[C@H](CCC(=O)NC(CO)CS(=O)(=O)O)[C@H]1[C@@H](O)[C@H](O)[C@H]2[C@@H]3C[C@@H](O)[C@@]4(O)C[C@@H](O)CC[C@]4(C)[C@H]3CC[C@]12C (some centres undefined)
IC50 [2]: > 174 µM
EC50 (CCRF-CEM [6]): No protection
EC50 (CCRF-CEM [1]): No protection
IC50 [4]: > 174 µM

Compound: CC(=O)O[C@@H]1C[C@H]2[C@@H]3C[C@H](OP(=O)([O-])OC4OC(CO)C(O)C(O)C4O)C4C[C@@H](OS(=O)(=O)[O-])CC[C@]4(C)[C@H]3CC[C@]2(C)[C@H]1[C@H](C)CCCC(C)C.[Na+].[Na+] (some centres undefined)
IC50 [2]: > 125 µM
EC50 (CCRF-CEM [8]): 13 µM
EC50 (CCRF-CEM [1]): No protection
IC50 [4]: > 125 µM

Compound: CC(C)CCC[C@@H](COS(=O)(=O)O)[C@H]1CC[C@H]2[C@@H]3CCC4[C@H](O)[C@H](OS(=O)(=O)O)CC[C@]4(C)[C@H]3[C@@H](O)[C@@H](O)[C@]12C (some centres undefined)
IC50 [2]: > 152 µM
EC50 (CCRF-CEM [3]): 122 µM
IC50 [4]: > 152 µM
EC50 (CCRF-CEM [5]): 107 µM

Compound: CC(C)[C@H](CC[C@@H](C)[C@H]1C[C@H](OS(=O)(=O)[O-])[C@H]2[C@@H]3C[C@H](O)C4C[C@@H](O)CC[C@]4(C)[C@H]3CC[C@@]21C)OC1OCC(O)C(O)C1O.[Na+] (some centres undefined)
IC50 [2]: > 126 µM
EC50 (CCRF-CEM [6]): No protection
EC50 (CCRF-CEM [1]): No protection
IC50 [4]: > 126 µM

Compound: CC(C)C1(CC[C@@H](C)[C@H]2CC[C@@]3(C)C4C[C@H](OS(=O)(=O)O)C5C[C@H](OS(=O)(=O)O)[C@@H](OS(=O)(=O)O)C[C@]5(C)C4=CC[C@]23C)CC1C (some centres undefined)
IC50 [2]: 51 µM
EC50 (CCRF-CEM [3]): 13 µM
IC50 [4]: > 128 µM
EC50 (CCRF-CEM [5]): 8 µM

Compound: COC1([C@@H]2C=C3[C@H](O)C[C@]4(O)C(CC[C@@]5(C)C4[C@@H](OS(=O)(=O)[O-])[C@H](O)[C@@H]5[C@H](C)/C=C/[C@H](CO)C(C)C)[C@@]3(C)CC2)OCC(O)C(O)C1O.[Na+] (some centres undefined)
IC50 [2]: > 64 µM
EC50 (CCRF-CEM [1]): No protection
IC50 [4]: 64 µM

Continued, in another order:

EC50 (CCRF-CEM [3]): 19 µM
EC50 (CCRF-CEM [5]): 128 µM
Compound: CC(C)CC[C@@H](O)[C@@H](C)[C@H]1CCC2C3C[C@H](OS(=O)(=O)O)C4C[C@@H](OS(=O)(=O)O)CC[C@]4(C)C3=CC[C@@]21C (some centres undefined)
IC50 [2]: > 161 µM
IC50 [4]: > 161 µM

EC50 (CCRF-CEM [3]): 6 µM
EC50 (CCRF-CEM [5]): 2 µM
Compound: CC(C)C(C)CC[C@@H](C)[C@H]1CC[C@H]2[C@@H]3C[C@H](OS(=O)(=O)O)C4C[C@H](OS(=O)(=O)O)[C@@H](OS(=O)(=O)O)C[C@]4(C)[C@H]3CC[C@]12C (some centres undefined)
IC50 [2]: 56 µM
IC50 [4]: 56 µM

EC50 (CCRF-CEM [3]): 6 µM
EC50 (CCRF-CEM [5]): 3 µM
Compound: CC(CC[C@@H](C)[C@H]1CC[C@H]2[C@@H]3C[C@H](OS(=O)(=O)O)C4C[C@H](OS(=O)(=O)O)[C@@H](OS(=O)(=O)O)C[C@]4(C)[C@H]3CC[C@]12C)C(C)(C)C (some centres undefined)
IC50 [2]: 41 µM
IC50 [4]: 41 µM

EC50 (CCRF-CEM [3]): 3 µM
EC50 (CCRF-CEM [5]): 7 µM
Compound: CCC(C)(C)C(C)CC[C@@H](C)[C@H]1CC[C@H]2[C@@H]3C[C@H](OS(=O)(=O)O)C4C[C@H](OS(=O)(=O)O)[C@@H](OS(=O)(=O)O)C[C@]4(C)[C@H]3CC[C@]12C (some centres undefined)
IC50 [2]: 94 µM
IC50 [4]: 17 µM

EC50 (CCRF-CEM [3]): 97 µM
EC50 (CCRF-CEM [5]): 161 µM
Compound: C=C(C)CCC[C@@H](COS(=O)(=O)O)[C@H]1CC[C@H]2[C@@H]3CCC4[C@H](O)[C@H](OS(=O)(=O)O)CC[C@]4(C)[C@H]3CC[C@]12C (some centres undefined)
IC50 [2]: > 161 µM
IC50 [4]: > 161 µM

EC50 (CCRF-CEM [3]): 48 µM
Compound: CC(C)CC[C@@H](O)[C@@H](C)[C@H]1CC[C@H]2[C@@H]3C[C@H](OS(=O)(=O)O)C4C[C@@H](OS(=O)(=O)O)CC[C@]4(C)[C@H]3CC[C@]12C (some centres undefined)
IC50 [4]: > 160 µM

EC50 (CCRF-CEM [3]): 13 µM
Compound: CC(=O)O[C@H](CCC(C)C)[C@@H](C)[C@H]1CC[C@H]2[C@@H]3C[C@H](OS(=O)(=O)O)C4C[C@@H](OS(=O)(=O)O)CC[C@]4(C)[C@H]3CC[C@]12C (some centres undefined)
IC50 [4]: > 149 µM

EC50 (CCRF-CEM [3]): 241 µM
EC50 (CCRF-CEM [5]): 80 µM
Compound: CC(C)CCC[C@@H](COS(=O)(=O)O)[C@H]1CCC2C3CC=C4[C@@H](O)[C@H](OS(=O)(=O)O)CC[C@]4(C)C3CC[C@@]21C (some centres undefined)
IC50 [2]: > 161 µM
IC50 [4]: > 322 µM

EC50 (CCRF-CEM [3]): 18 µM
EC50 (CCRF-CEM [5]): 3 µM
Compound: CC(=O)O[C@H](CCC(C)C)[C@@H](C)[C@H]1CCC2C3C[C@H](OS(=O)(=O)O)C4C[C@@H](OS(=O)(=O)O)CC[C@]4(C)C3=CC[C@@]21C (some centres undefined)
IC50 [2]: > 150 µM
IC50 [4]: > 150 µM

EC50 (CCRF-CEM [3]): 164 µM
EC50 (CCRF-CEM [5]): > 63 µM
Compound: CC(C)CCC[C@@H](COS(=O)(=O)O)[C@H]1CC[C@H]2[C@@H]3CC[C@H]4C[C@H](OS(=O)(=O)O)CC[C@]4(C)[C@H]3CC[C@]12C
IC50 [2]: > 156 µM
IC50 [4]: > 312 µM
